Assay results published in ChEMBL document CHEMBL1140313, “Potent inhibitors of subgenomic hepatitis C virus RNA replication through optimization of indole-N-acetamide allosteric inhibitors of the viral NS5B polymerase” (J Med Chem, 2005).

How the values were obtained:
[1] = test system: Huh-7; test: Effective concentration required to inhibit replication of subgenomic HCV RNA in HUH-7 cells in the presence of 10% fetal calf serum; assay type: functional, cell-based; conditions: Homo sapiens
Procedure, shortened: (§1)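 Subgenomic HCV replicon in HUH-7 cells, run in medium with 10% fetal calf serum (a modification of Bartenschlager's method). EC50 was determined only for compounds giving >50% inhibition in an initial screen at a fixed 5 μM. Values are the arithmetic mean ± half-range or standard error of at least two independent determinations, or from a single experiment where noted.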

[2] = molecular target: T1, RNA-directed RNA polymerase (Hepacivirus hominis, UniProt O39930); test: Inhibitory activity against by hepatitis C virus NS5B polymerase
Procedure, shortened: (§2)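 Purified ΔC55 NS5B polymerase assayed with heterogenic template RNA. IC50 values come from a single experiment or are arithmetic means of multiple experiments, as footnoted; some were measured in duplicate.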

[3] = molecular target: T2, pregnane X receptor (PXR, NR1I2) (Homo sapiens, UniProt O75469); test: Inhibition of pregnane X receptor mediated activation of alkaline phosphatase reporter gene at 10 uM; assay type: functional
T2 sequence (O75469 whole entry): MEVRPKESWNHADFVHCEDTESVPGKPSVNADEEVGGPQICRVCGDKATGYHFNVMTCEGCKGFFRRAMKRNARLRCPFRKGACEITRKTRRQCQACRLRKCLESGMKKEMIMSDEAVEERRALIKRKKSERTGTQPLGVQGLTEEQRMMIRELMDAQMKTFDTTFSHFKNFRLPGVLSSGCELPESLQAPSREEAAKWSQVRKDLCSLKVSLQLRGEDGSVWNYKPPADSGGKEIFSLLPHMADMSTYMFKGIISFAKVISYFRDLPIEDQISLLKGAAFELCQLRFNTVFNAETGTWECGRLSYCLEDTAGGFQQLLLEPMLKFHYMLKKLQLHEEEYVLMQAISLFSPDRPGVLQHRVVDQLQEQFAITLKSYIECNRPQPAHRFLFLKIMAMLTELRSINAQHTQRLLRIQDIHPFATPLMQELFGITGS
Procedure, shortened: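 HepG2 cells were cotransfected with a human PXR expression vector and a secreted alkaline phosphatase (SEAP) reporter driven by a synthetic PXR-responsive element. Cells were incubated 48 h with or without test compound, and SEAP activity was read with a commercial detection kit.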

[4] = test system: Huh-7; test: Effective concentration required to inhibit replication of subgenomic HCV RNA in HUH-7 cells; assay type: functional, cell-based; conditions: Homo sapiens; procedure, shortened: as §1
[5] = test system: Huh-7; test: Effective concentration required to inhibit replication of subgenomic HCV RNA in HUH-7 cells in the presence of 50% normal human serum; assay type: functional, cell-based
Procedure, shortened: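 Subgenomic HCV replicon in HUH-7 cells run under high-serum conditions with 50% normal human serum in place of 10% fetal calf serum. EC50 values are the arithmetic mean ± half-range or standard error of at least two independent determinations.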

[6] = molecular target: T1, RNA-directed RNA polymerase; test: Inhibitory activity against hepatitis C virus NS5B polymerase enzyme; Range=6-9 nM; procedure, shortened: as §2
[7] = Oral bioavailability in rat (dose 3 mg/kg); assay type: ADME, organism-based; conditions: in vivo
Procedure, shortened: (§3)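 Sprague-Dawley rats and male beagle dogs, dosed as trifluoroacetate salts (mg/kg; n = 3, some n = 2). Rat vehicle: iv 20% DMSO/[…] with po PEG-400, or iv 20% DMSO/80% saline with po 50% PEG-400/50% H2O. Dog vehicle: iv 20% DMSO/40% PEG-400/40% H2O, po PEG-400. Plasma levels measured by HPLC–MS/MS; noncompartmental analysis; terminal half-life from iv.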

[8] = Plasma half life following 0.5 mg/kg iv administration in dog
[9] = Plasma clearance in dog; assay type: ADME, organism-based, Canis lupus familiaris; conditions: read-out: Clp; procedure, shortened: as §3
[10] = Plasma clearance in rat; assay type: ADME, organism-based; conditions: read-out: Clp; procedure, shortened: as §3
[11] = Plasma half life following 3 mg/kg iv administration in rat; assay type: ADME, organism-based; design: dose 3 mg/kg, route intravenous; procedure, shortened: as §3
[12] = Oral bioavailability in dog at a dose of 2 mg/kg; assay type: ADME, organism-based, Canis lupus familiaris; conditions: in vivo; procedure, shortened: as §3

T1 sequence (O39930 whole entry): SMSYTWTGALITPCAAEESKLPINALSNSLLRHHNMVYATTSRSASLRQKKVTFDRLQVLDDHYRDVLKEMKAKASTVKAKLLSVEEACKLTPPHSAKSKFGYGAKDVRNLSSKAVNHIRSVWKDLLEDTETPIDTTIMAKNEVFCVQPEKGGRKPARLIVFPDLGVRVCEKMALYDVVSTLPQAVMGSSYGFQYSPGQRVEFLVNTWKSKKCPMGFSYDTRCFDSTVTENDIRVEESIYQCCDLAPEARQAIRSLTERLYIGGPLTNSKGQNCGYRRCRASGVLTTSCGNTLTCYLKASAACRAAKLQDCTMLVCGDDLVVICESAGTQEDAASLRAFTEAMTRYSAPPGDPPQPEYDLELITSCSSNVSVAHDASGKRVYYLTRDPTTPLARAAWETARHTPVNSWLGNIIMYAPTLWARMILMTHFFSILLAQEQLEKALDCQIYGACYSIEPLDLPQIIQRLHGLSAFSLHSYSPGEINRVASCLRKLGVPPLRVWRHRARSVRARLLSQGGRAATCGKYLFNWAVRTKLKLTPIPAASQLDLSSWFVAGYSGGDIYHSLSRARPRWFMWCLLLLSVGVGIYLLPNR

EC50 [1] [nM] | IC50 [2] [nM] | EC50 [4] [nM] | SMILES | also measured
300 | 41 |  | CN(C)C1CCN(C(=O)Cn2c(-c3ccccc3)c(C3CCCCC3)c3ccc(C(=O)O)cc32)CC1 | inhibition at 10 µM [3]: 14%
 |  | > 5000 | CN(C)C(=O)CN(C)C(=O)Cn1c(-c2ccccc2)c(C2CCCCC2)c2cc(C(=O)O)ccc21 | 
6700 | 134 |  | CN(C)C(=O)Cn1c(-c2ccncc2)c(C2CCCCC2)c2ccc(C(=O)O)cc21 | 
 |  | > 5000 | O=C(Cn1c(-c2ccccc2)c(C2CCCCC2)c2cc(C(=O)O)ccc21)NCC1CC1 | 
 | 63 | 1300 | O=C(Cn1c(-c2ccccc2)c(C2CCCCC2)c2ccc(C(=O)O)cc21)NCC1CC1 | 
800 | 31 |  | CN(C)C(=O)Cn1c(-c2ccoc2)c(C2CCCCC2)c2ccc(C(=O)O)cc21 | 
 | 12 | 300 | CN1CCN(C(=O)Cn2c(-c3ccc(Cl)cc3)c(C3CCCCC3)c3ccc(C(=O)O)cc32)CC1 | 
 | 43 | 1600 | O=C(O)c1ccc2c(C3CCCCC3)c(-c3ccccc3)n(CC(=O)N3CCS(=O)(=O)CC3)c2c1 | 
 |  | > 5000 | CN1CCCC(CN(C)C(=O)Cn2c(-c3ccccc3)c(C3CCCCC3)c3cc(C(=O)O)ccc32)C1 (stereo unspecified) | 
 | 98 | 1900 | CN(C)C(=O)CN(C)C(=O)Cn1c(-c2ccccc2)c(C2CCCCC2)c2ccc(C(=O)O)cc21 | 
 |  |  | CN(C)C1CCN(C(=O)Cn2c(-c3ccc(Cl)cc3)c(C3CCCCC3)c3ccc(C(=O)O)cc32)CC1 | inhibition at 10 µM [3]: 15%
152 |  |  | CCN(CC)CC1CN(C(=O)Cn2c(-c3ccc(OC)cc3)c(C3CCCCC3)c3ccc(C(=O)O)cc32)CCO1 (stereo unspecified) | EC50 [5]: 376 nM; IC50 [6]: 9 nM
 |  |  | CN1CCCC(CN(C)C(=O)Cn2c(-c3cccc(F)c3)c(C3CCCCC3)c3ccc(C(=O)O)cc32)C1 (stereo unspecified) | inhibition at 10 µM [3]: 72%
 |  | > 5000 | CC(C)N(C)C(=O)Cn1c(-c2ccccc2)c(C2CCCC2)c2ccc(C(=O)O)cc21 | 
600 | 18 |  | CN(C)C(=O)Cn1c(-c2cccc(CN3CCCC(F)(F)C3)c2)c(C2CCCCC2)c2ccc(C(=O)O)cc21 | 
 | 13 | 200 | CN(C)C1CCN(C(=O)Cn2c(-c3ccc(Cl)cc3)c(C3CCCCC3)c3ccc(C(=O)O)cc32)C1 (stereo unspecified) | 
 | 11 | 900 | CC(C)N(C)C(=O)Cn1c(-c2ccc(Cl)cc2)c(C2CCCCC2)c2ccc(C(=O)O)cc21 | 
 | 228 |  | C#Cc1c(C2CCCCC2)c2ccc(C(=O)O)cc2n1CC(=O)N1CCC(N(C)C)CC1 | 
 | 8 | 1400 | O=C(Cn1c(-c2ccc(Cl)cc2)c(C2CCCCC2)c2ccc(C(=O)O)cc21)NCC1CC1 | 
2800 | 49 |  | C=Cc1c(C2CCCCC2)c2ccc(C(=O)O)cc2n1CC(=O)N1CCC(N(C)C)CC1 | 
1800 | 69 |  | COc1ccc(-c2c(C3CCCCC3)c3ccc(C(=O)O)cc3n2CC(=O)N(C)C)cn1 | 
1500 |  |  | CN(C)C(=O)Cn1c(-c2ccccc2)c(C2CCCCC2)c2ccc(C(=O)O)cc21 | 
 | 62 | 1600 | CC(C)N(C)C(=O)Cn1c(-c2ccccc2)c(C2CCCCC2)c2ccc(C(=O)O)cc21 | 
 | 17 | 1100 | CN(C)C(=O)CN(C)C(=O)Cn1c(-c2ccc(Cl)cc2)c(C2CCCCC2)c2ccc(C(=O)O)cc21 | 
 |  | > 5000 | O=C(O)c1ccc2c(C3CCCC3)c(-c3ccccc3)n(CC(=O)N3CCS(=O)(=O)CC3)c2c1 | 
 |  | > 5000 | CS(=O)(=O)N1CCN(C(=O)Cn2c(-c3ccccc3)c(C3CCCCC3)c3cc(C(=O)O)ccc32)CC1 | 
1100 | 78 |  | CC(C)N(C)Cc1cccc(-c2c(C3CCCCC3)c3ccc(C(=O)O)cc3n2CC(=O)N(C)C)c1 | 
 | 47 | 400 | CN1CCCC(CN(C)C(=O)Cn2c(-c3ccccc3)c(C3CCCC3)c3ccc(C(=O)O)cc32)C1 (stereo unspecified) | 

EC50 [1] [nM] | IC50 [2] [nM] | EC50 [4] [nM] | SMILES | also measured
3300 | 147 |  | CN(C)Cc1cccc(-c2c(C3CCCCC3)c3ccc(C(=O)O)cc3n2CC(=O)N(C)C)c1 | 
 | 71 | 700 | CN(C)C1CCN(C(=O)Cn2c(-c3ccccc3)c(C3CCCCC3)c3ccc(C(=O)O)cc32)C1 (stereo unspecified) | 
 |  | > 5000 | CS(=O)(=O)N1CCN(C(=O)Cn2c(-c3ccccc3)c(C3CCCC3)c3ccc(C(=O)O)cc32)CC1 | 
400 | 18 |  | CN(C)C1CCN(C(=O)Cn2c(C3=CCCCC3)c(C3CCCCC3)c3ccc(C(=O)O)cc32)CC1 | 
199 |  |  | O=C(O)c1ccc2c(C3CCCCC3)c(-c3ccoc3)n(CC(=O)N3CCC(N4CCC4)CC3)c2c1 | EC50 [5]: 633 nM; IC50 [6]: 9 nM
 | 78 | 1500 | CN(C)C1CCN(C(=O)Cn2c(-c3ccccc3)c(C3CCCC3)c3ccc(C(=O)O)cc32)C1 (stereo unspecified) | 
4000 | 72 |  | CN(C)C1CCN(C(=O)Cn2c(C3CCCCC3)c(C3CCCCC3)c3ccc(C(=O)O)cc32)CC1 | 
 | 12 | 300 | CN1CCCC(CN(C)C(=O)Cn2c(-c3ccc(Cl)cc3)c(C3CCCCC3)c3ccc(C(=O)O)cc32)C1 (stereo unspecified) | inhibition at 10 µM [3]: 92%
 |  | > 5000 | O=C(Cn1c(-c2ccccc2)c(C2CCCC2)c2ccc(C(=O)O)cc21)NCC1CC1 | 
 |  |  | CN(C)C1CCN(C(=O)Cn2c(-c3cccc(F)c3)c(C3CCCCC3)c3ccc(C(=O)O)cc32)CC1 | inhibition at 10 µM [3]: 10%
13000 | 332 |  | CN(C)C(=O)Cn1c(-c2cccnc2)c(C2CCCCC2)c2ccc(C(=O)O)cc21 | 
 | 18 | 300 | CN1CCCC(CN(C)C(=O)Cn2c(-c3ccccc3)c(C3CCCCC3)c3ccc(C(=O)O)cc32)C1 (stereo unspecified) | bioavailability [7]: 1.9%; half-life [8]: 1.2 h; clearance [9]: 22 mL/min/kg; clearance [10]: 51 mL/min/kg; inhibition at 10 µM [3]: 10%; half-life [11]: 1.5 h; bioavailability [12]: 28%
 | 244 | 5000 | CN(C)C1CCN(C(=O)Cn2c(-c3ccccc3)c(C3CCCCC3)c3cc(C(=O)O)ccc32)C1 (stereo unspecified) | 
 | 39 | 500 | CN1CCN(C(=O)Cn2c(-c3ccccc3)c(C3CCCCC3)c3ccc(C(=O)O)cc32)CC1 | 
 | 68 | 800 | CN1CCN(C(=O)Cn2c(-c3ccccc3)c(C3CCCC3)c3ccc(C(=O)O)cc32)CC1 | 
2700 | 78 |  | CN(C)Cc1cc(-c2c(C3CCCCC3)c3ccc(C(=O)O)cc3n2CC(=O)N(C)C)ccc1Cl | 
158 |  |  | COc1ccc(-c2c(C3CCCCC3)c3ccc(C(=O)O)cc3n2CC(=O)N2CCC(N(C)C)CC2)cc1 | EC50 [5]: 677 nM; IC50 [6]: 9 nM
 | 19 | 900 | CS(=O)(=O)N1CCN(C(=O)Cn2c(-c3ccccc3)c(C3CCCCC3)c3ccc(C(=O)O)cc32)CC1 | 
 | 283 |  | CCc1c(C2CCCCC2)c2ccc(C(=O)O)cc2n1CC(=O)N1CCC(N(C)C)CC1 | 
 |  | > 5000 | O=C(O)c1ccc2c(c1)c(C1CCCCC1)c(-c1ccccc1)n2CC(=O)N1CCS(=O)(=O)CC1 | 
 |  | > 5000 | CN(C)C(=O)CN(C)C(=O)Cn1c(-c2ccccc2)c(C2CCCC2)c2ccc(C(=O)O)cc21 | 
 | 448 | 3500 | CN1CCN(C(=O)Cn2c(-c3ccccc3)c(C3CCCCC3)c3cc(C(=O)O)ccc32)CC1 | 
144 |  |  | CCN(CC)C1CCN(C(=O)Cn2c(-c3ccc(OC)cc3)c(C3CCCCC3)c3ccc(C(=O)O)cc32)CC1 | EC50 [5]: 422 nM; IC50 [6]: 9 nM
17600 | 920 |  | CN(C)Cc1ccc(-c2c(C3CCCCC3)c3ccc(C(=O)O)cc3n2CC(=O)N(C)C)cc1 | 
 | 7 | 500 | CS(=O)(=O)N1CCN(C(=O)Cn2c(-c3ccc(Cl)cc3)c(C3CCCCC3)c3ccc(C(=O)O)cc32)CC1 | 
 |  | > 5000 | CC(C)N(C)C(=O)Cn1c(-c2ccccc2)c(C2CCCCC2)c2cc(C(=O)O)ccc21 | 
 | 11 | 900 | O=C(O)c1ccc2c(C3CCCCC3)c(-c3ccc(Cl)cc3)n(CC(=O)N3CCS(=O)(=O)CC3)c2c1 | 
